Measurements: ChEMBL document CHEMBL5705892, “MK-2206, an allosteric Akt inhibitor, enhances antitumor efficacy by standard chemotherapeutic agents or molecular targeted drugs in vitro and in vivo” (Mol Cancer Ther, 2010)
Activity calls are given as the source filed them. The rule behind the calls is not given here.

Tests used:
[1] = Toxicity in human NCI-H292 cells xenografted CD-1 mouse assessed as weight loss at 120 mg/kg, po administered 3 times per week for 2 weeks starting 2 hrs post-erlotinib treatment and measured during compound dosing; format: organism-based; conditions: in vivo, 336 h
Outline: (§1)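 NCI-H292 cells in 50% Matrigel/PBS injected s.c. into flank of female CD1-nude mice; dosing began after 2 wk at mean tumour 0.2 cm³, n = 5/group. […] Body weight and signs monitored; treatment ended day 16.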

[2] = test system: HCC827; experiment: Synergistic antiproliferative activity against human HCC827 cells assessed as combination index at ED50 measured after 72 hrs in presence of erlotinib by celltiter-glo assay; format: functional
Outline: (§2)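 Cells grown in RPMI 1640 with 10% heat-inactivated FBS at 37°C, 5% CO₂. Seeded at 2 to 3 × 10³ per well; drugs added 24 h later. […] Viability read as cellular ATP by CellTiter-Glo. CI calculated by Chou–Talalay from median-effect plots at ED50, ED75 and ED90.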

[3] = test system: NCI-H292; experiment: Synergistic antiproliferative activity against human NCI-H292 cells assessed as combination index at ED90 measured after 72 hrs in presence of erlotinib by celltiter-glo assay; format: functional
[4] = test system: Calu-6; experiment: Synergistic antiproliferative activity against human Calu-6 cells assessed as combination index at ED90 measured after 72 hrs in presence of erlotinib by celltiter-glo assay; format: functional; outline: as §2
[5] = test system: NCI-H460; experiment: Synergistic antiproliferative activity against human NCI-H460 cells assessed as combination index at ED90 measured after 72 hrs in presence of erlotinib by celltiter-glo assay; format: functional
[6] = test system: MDA-MB-468; experiment: Synergistic antiproliferative activity against human MDA-MB-468 cells assessed as combination index at ED90 measured after 72 hrs in presence of lapatinib by celltiter-glo assay; format: functional
[7] = test system: HCC1954; experiment: Synergistic antiproliferative activity against human HCC1954 cells assessed as combination index at ED90 measured after 72 hrs in presence of lapatinib by celltiter-glo assay; format: functional; outline: as §2
[8] = test system: NCI-N87; experiment: Synergistic antiproliferative activity against human NCI-N87 cells assessed as combination index at ED90 measured after 72 hrs in presence of lapatinib by celltiter-glo assay; format: functional
[9] = molecular target: RAC-alpha serine/threonine-protein kinase (Homo sapiens) (UniProt P31749); experiment: Inhibition of AKT in human HCC827 cells assessed as reduction in AKT phosphorylation at S473 residue at 5 umol/L measured after 5 hrs in presence of erlotinib by Western blot analysis; format: cell-based; conditions: dose 5.0 µmol/L
Chain of RAC-alpha serine/threonine-protein kinase (Homo sapiens) (P31749 whole entry): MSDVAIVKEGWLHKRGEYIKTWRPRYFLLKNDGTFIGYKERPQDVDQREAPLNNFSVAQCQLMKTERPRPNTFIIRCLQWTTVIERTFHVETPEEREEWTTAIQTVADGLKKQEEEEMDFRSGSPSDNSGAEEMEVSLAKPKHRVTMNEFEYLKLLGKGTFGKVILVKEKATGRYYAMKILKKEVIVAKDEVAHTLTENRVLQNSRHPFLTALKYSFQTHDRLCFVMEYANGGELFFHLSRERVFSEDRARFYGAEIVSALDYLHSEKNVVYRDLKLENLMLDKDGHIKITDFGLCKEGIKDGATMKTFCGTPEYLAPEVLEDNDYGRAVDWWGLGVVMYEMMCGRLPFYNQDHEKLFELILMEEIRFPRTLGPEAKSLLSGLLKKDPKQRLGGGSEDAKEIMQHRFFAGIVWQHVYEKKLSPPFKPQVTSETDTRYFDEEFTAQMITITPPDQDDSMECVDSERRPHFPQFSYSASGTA

[10] = In vivo inhibition of ERK phosphorylation at T202/Y204 residues in human NCI-H292 cells xenografted mouse at 120 mg/kg, po administered as single dose measured after 12 hrs by Western blot analysis relative to control; format: functional
[11] = Toxicity in human NCI-H292 cells xenografted CD-1 mouse assessed as weight loss at 360 mg/kg, po administered once a week for 2 weeks starting 2 hrs post-erlotinib treatment and measured during compound dosing; format: organism-based; conditions: in vivo, 336 h; outline: as §1
[12] = test system: HCC1954; experiment: Synergistic antiproliferative activity against human HCC1954 cells assessed as combination index at ED50 treated 24 hrs prior to lapatinib and measured after 72 hrs by celltiter-glo assay; format: functional; conditions: time 96 hrs
[13] = test system: HCC70; experiment: Synergistic antiproliferative activity against lapatinib pretreated human HCC70 cells assessed as combination index at ED90 measured after 72 hrs by celltiter-glo assay; format: functional
[14] = test system: SK-OV-3; experiment: Antitumor activity against human SK-OV-3 cells xenografted in po dosed CB17/icr SCID mouse assessed as tumor growth inhibition administered 3 times per week for 2 weeks starting 2 hrs post lapatinib treatment and measured twice a week during compound dosing by caliper method; format: functional, organism-based; conditions: dose 60-120 mg/kg
Outline: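 SK-OV-3 cells were implanted s.c. into female C.B-17/ICR-scid mice, which were randomized at 0.13 cm³, n = 5. Lapatinib (water) was given at 100 mg/kg po on days 0–4 and 7–11. MK-2206 (30% Captisol) was given at 60 or 120 mg/kg po on days 0, 2, 4, 7, 9, 11. Tumor volume by calipers twice weekly.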

[15] = test system: MDA-MB-453; experiment: Synergistic antiproliferative activity against human MDA-MB-453 cells assessed as combination index at ED50 measured after 72 hrs in presence of docetaxel by celltiter-glo assay; format: functional; outline: as §2
[16] = test system: A2780; experiment: Synergistic antiproliferative activity against human A2780 cells assessed as combination index at ED90 measured after 72 hrs in presence of 5-FU by celltiter-glo assay; format: functional
Outline: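 Cells were seeded at 2–3 × 10³ per well in RPMI 1640 with 10% FBS. At 24 h, MK-2206 and the partner drug were added simultaneously at constant concentration ratios spanning each agent's IC₅₀, for 72 h. Growth was read as cellular ATP by CellTiter-Glo. CI was taken from median-effect plots of each agent alone and in combination (Chou–Talalay), at ED₅₀, ED₇₅ and ED₉₀.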

[17] = test system: NCI-H460; experiment: Synergistic antiproliferative activity against human NCI-H460 cells assessed as combination index at ED50 measured after 72 hrs in presence of gemcitabine by celltiter-glo assay; format: functional
[18] = test system: NCI-H460; experiment: Synergistic antiproliferative activity against human NCI-H460 cells assessed as combination index at ED50 measured after 72 hrs in presence of 5-FU by celltiter-glo assay; format: functional
[19] = test system: NCI-H460; experiment: Synergistic antiproliferative activity against human NCI-H460 cells assessed as combination index at ED75 measured after 72 hrs in presence of doxorubicin by celltiter-glo assay; format: functional
[20] = test system: NCI-H460; experiment: Antitumor activity against human NCI-H460 cells xenografted in CD1 nude mouse assessed as reduction in tumor volume at 120 mg/kg, po administered 3 times per week for 2 weeks in presence of carboplatin by caliper method; format: functional, organism-based
Outline: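 NCI-H460 cells were injected s.c. in Matrigel/PBS into CD1-nude mice (female in the carboplatin study). Mice were randomized at 0.2 cm³, n = 5. Carboplatin was given at 50 mg/kg or gemcitabine at 100 mg/kg, i.v. in saline, on days 0 and 7. MK-2206 (30% Captisol) was given at 120 mg/kg po on days 0, 2, 4, 7, 9, 11. Tumors measured by caliper twice weekly.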

[21] = test system: NCI-H1993; experiment: Synergistic antiproliferative activity against human NCI-H1993 cells assessed as combination index at ED25 to ED90 measured after 72 hrs in presence of carboplatin by celltiter-glo assay; format: functional
[22] = test system: NCI-H1993; experiment: Induction of apoptosis in human NCI-H1993 cells assessed as fold induction of capsase-3/7 activity measured after 24 to 48 hrs in presence of carboplatin by caspase-glo 3/7 assay; format: functional; conditions: time 24-48 hrs
[23] = molecular target: RAC-alpha serine/threonine-protein kinase (Homo sapiens) (UniProt P31749); experiment: Inhibition of AKT phosphorylation at S473 residue in human NCI-H661 cells at 3 umol/L measured after 4 to 24 hrs in presence of gemcitabine by MSD assay; conditions: time 4-24 hrs

In the case of `Cl.NC1(c2ccc(-c3nc4ccn5c(=O)[nH]nc5c4cc3-c3ccccc3)cc2)CCC1`, the Activity [1] was “Toxic”, the CI50 [2] was 0.39 and the CI90 [3] was 0.28. The CI90 [4] was 0.13, the CI90 [5] was 0.17 and the CI90 [6] was 0.16. The CI90 [7] was 0.11, the CI90 [8] was 0.69 and the inhibition [9] was “Active”. The inhibition in vivo at 120 mg/kg [10] was 27.7%, the Activity [11] was “Toxic” and the CI50 [12] was 0.18. For the same compound, the CI90 [13] was 0.18, the TGI [14] was “Dose-Dependent Effect” and the CI50 [15] was 1.2. It also gave a CI90 [16] of 0.53, a CI50 [17] of 0.33 and a CI50 [18] of 0.66. For the same compound, the CI75 [19] was 0.18, the Activity [20] was “Active” and the CI [21] was 0.44. For the same compound, the “fold change (FC)” value [22] was 1.2 and the inhibition [23] was “Active”.
